Bioassay records: PubChem, several laboratories
Compounds with a hit are over-represented: about 2.3% of the library has one in this group of screens.
MT stabilizer: microtubule stabilizers in HeLa cells; HeLa tubulin immunostaining HCS, 24 h; share of cells brighter than vehicle mean+2SD; % tubulin-high responders, % at 10 µM; 200,000 tested, 0.83% active;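 active means plate Z-score above 3 for both tubulin-high and condensed-nucleus cell shares, with cell loss under 80%, at 10 µM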;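 further: anti alpha tubulin signal scored within the nucleus-defined area of each cell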
Insulin prom up: MIN6 insulin promoter up-regulation. MIN6 insulin promoter-GFP reporter, high-content imaging; hits give high values. z-score at 5 µM. 190,000 tested, 0.3% active;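 active means z-score above 3 at 5 µM with at least 500 cells counted in the well; inconclusive means wells under 500 cells, flagged as cytotoxic or low count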
Dynein transport: dynein cargo transport inhibition. 3617.4 mouse cells, GR-EGFP nuclear translocation imaging; test concentration mostly 20 µM; stimulated with dexamethasone, 1 µM; hits give low values. z-score, hits read low. 220,000 tested, 0.47% active;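 active means plate z-score of nuclear minus cytoplasmic receptor signal below a set negative limit, without overly bright fluorescence or cell loss, cut at about -3.5 in these data, passing the limit was not always enough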;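 further: z-score of nuclear minus cytoplasmic ring GR-EGFP intensity difference per well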
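Buffer or medium: Induction medium lacking tetracycline, stripped serum | Also added: Dexamethasone agonist, 1.0 µM final, for 30 min | Timing: 48 h induction, 1 h compound, 30 min dex at 37 °C | Detection: Formaldehyde fixation, Hoechst nuclear stain, 10x automated fluorescence imaging | Measure: Nuclear versus cytoplasmic GR-EGFP signal, averaged per well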
Autophagy HCS: autophagy modulation, high-content screen; MEF GFP-LC3 puncta imaging; test concentration mostly 10 µM; calls only at 10 µM (by protocol); 190,000 tested, 0.98% active; AID 463193;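 active means percentage of spot-positive cells more than 3 SD above its plate mean, without a fluorescence outlier flag or 80% toxicity; inconclusive means no clear call, values can overlap the other calls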
bCat nuc transl: beta-catenin nuclear translocation modulation; AID 1665; 190,000 tested, 0.3% active; HeLa beta-catenin nuclear translocation, immunofluorescence imaging; nuclear translocation activity, % at 5 µM;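 active means nuclear translocation activity above 50% at 5 µM, with a well cell count of 50 or more; inconclusive means wells under 50 cells across six images, flagged as toxic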;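 further: per-cell ratio of nuclear to cytoplasmic median beta-catenin stain intensity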
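Test system: human HeLa cell line; Doses: 5 µM primary, 0.02–20 µM confirmation; Incubation: 24 h compound exposure, 37°C; Detection: beta-catenin immunofluorescence imaging with DAPI; Read-out: beta-catenin nuclear/cytoplasmic ratio, % activation.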
Dynein confirm: dynein cargo transport inhibition, confirmation. 1,000 tested, 69% active. 3617.4 GR-EGFP nuclear translocation imaging, dexamethasone-induced. shares compounds with Dynein transport. calls only at 20 µM;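 active means inhibition of receptor movement into the nucleus at or above a set limit in both runs, with normal cell brightness and cell count; inconclusive means limit reached in only one run, brightness and count normal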;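 further: dexamethasone at 1 µM final in well for 30 min; nuclear minus cytoplasmic GR-EGFP mean intensity difference in channel 2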
Hits are given with their value; i = inactive; ? = inconclusive; nt = no result given; + = active, no number.

SMILES	MT stabilizer	Insulin prom up	Dynein transport	Autophagy HCS	bCat nuc transl	Dynein confirm
O=C1C(Cl)=C(N2CCCCC2)C(=O)C(Cl)=C1c1cnc(N2CCCCC2)s1	i	nt	-4.9	i	i	+
Cc1ccc(S(=O)(=O)CCN2C=CC(C(F)(F)F)=NCC2)cc1	nt	i	i	nt	i	nt
Cc1nc([N+](=O)[O-])c(Br)n1CC(=O)c1ccc(Br)cc1	i	i	-4.3	i	nt	+
CCCNC(=O)Cn1sc2nc(C)cc(C)c2c1=O	nt	nt	-4.8	nt	i	i
CC(C)(C)C(=O)/C(=C/c1ccncc1)n1cncn1	i	i	-5.1	i	i	+
COC(=O)c1ccc(-n2c(C)cc(C(=O)CCl)c2C)cc1	i	i	-5	i	i	+
COc1cc(/C=C(/C(=O)c2cccs2)c2nc3ccccc3[nH]2)ccc1O	i	i	-4	i	i	+
CN(C(=O)CCl)C1CCCc2ccccc21 (centres undefined)	i	i	-7.6	i	i	+
CCn1c(Cl)c(C=O)s/c1=N\S(=O)(=O)c1ccccc1	nt	nt	-7	nt	i	+
CCOC(=O)/C(C#N)=C/c1c[nH]c2ccccc12	i	i	i	i	i	nt
CCN(CC(=O)Nc1ccc(C(C)=O)cc1)CC(=O)Nc1ccccc1C(F)(F)F	i	nt	i	i	i	nt
Cc1ccc([N+](=O)[O-])c(C(=O)N/N=C/c2cccs2)c1	nt	i	i	nt	i	nt
COc1ccc(-c2nnc(Sc3nc4ccccc4o3)c3ccccc23)cc1	i	nt	-4.2	i	i	+
CNC(=O)c1nnsc1S(=O)c1ccc(Cl)cc1 (centres undefined)	i	i	-5	i	i	+
CNCc1sccc1C	i	i	i	i	i	nt
Cc1ccc(SC(=O)c2c(C)noc2-c2cc(C)on2)cc1	nt	nt	-5.1	nt	i	+
CC1CCN(C(=O)COC(=O)c2ccc3c(c2)OCO3)CC1	i	i	i	i	i	nt
Cc1nc(/N=C(\N)N(C)C)[nH]c(=O)c1C	nt	i	i	nt	i	nt
O=[N+]([O-])CC(=Nc1ccc(F)cc1)N/N=C\c1oc(O)c2ccccc12	nt	i	i	nt	i	nt
O=C(c1cccc(C(=O)N(c2ccccn2)C2CCCCC2)c1)N(c1ccccn1)C1CCCCC1	i	i	i	i	i	nt
CCOc1ccc(-n2c(C)cc(C(=O)CCl)c2C)cc1	i	i	-4.8	+	i	+
O=C(/C=C/c1ccccc1)c1cc(Br)ccc(=O)c1O	i	i	i	i	nt	nt
COc1ccc(/C=C/C(=O)c2c(O)c(OC)c3occc3c2OC)cc1	i	i	-4.7	i	i	+
O=C(COC(=O)C1COc2ccccc2O1)Nc1cccc(S(=O)(=O)N2CCCCC2)c1 (centres undefined)	i	i	i	i	i	nt
CNc1ccc(Br)cc(C(=O)/C=C/c2ccc(OC)cc2OC)c1=O	i	i	i	i	i	nt
SMILES	MT stabilizer	Insulin prom up	Dynein transport	Autophagy HCS	bCat nuc transl	Dynein confirm
COc1cc(/C=C/[N+](=O)[O-])ccc1OCc1cccc(C(=O)O)c1	i	i	-3.6	i	i	+
Cc1onc(-c2c(F)cccc2Cl)c1C(=O)Nc1nc2c(s1)CCCC2	i	i	i	i	i	nt
COc1ccc(-c2cc(C(F)(F)F)nc(S(=O)(=O)CCCC(=O)Nc3cccnc3Cl)n2)cc1OC	i	i	-5.1	i	i	+
C/C=C(\CS(=O)(=O)c1ccccc1)S(=O)(=O)c1ccccc1	i	i	-3.6	i	i	?
CNC(=O)C1(C)C=CCN1C(=O)c1ccccc1 (centres undefined)	i	i	i	i	nt	nt
N#CCC(=O)Nc1ccc(C(=O)OCC(=O)Nc2cccc(C(F)(F)F)c2)cc1	i	i	i	i	i	nt
CCc1nnc(NS(=O)(=O)c2ccc(Nc3ccc4nonc4c3[N+](=O)[O-])cc2)s1	i	i	i	i	i	nt
COc1cc(OC)cc(C(=O)N[C@H](C(=O)Nc2cccc(S(=O)(=O)N3CCCC3)c2)C(C)C)c1	nt	i	i	nt	i	nt
NC(=O)c1cc2ccccc2oc1=NCc1ccccc1	i	i	i	i	i	nt
O=C(O)C1CCC(Cn2c(SCc3cc(=O)n4ccccc4n3)nc3ccsc3c2=O)CC1 (centres undefined)	i	nt	i	i	i	nt
Cc1nc([N+](=O)[O-])c(Br)n1CC(=O)c1ccccc1	i	i	-5.3	i	i	+
